Source: ChEMBL document CHEMBL3779860, “A Designed Tryptophan- and Lysine/Arginine-Rich Antimicrobial Peptide with Therapeutic Potential for Clinical Antibiotic-Resistant Candida albicans Vaginitis” (J Med Chem, 2016)
Active and inactive are the calls of the source. No cut-off for these calls is given here.

Columns and labels:
[1] = test system: Candida albicans; assay: Antimicrobial activity against antibiotic resistant Candida albicans clinical isolate 08032710 compound treated in PBS solution measured after 36 hrs by disc diffusion method; format: functional; conditions: isolate 08032710, 36 h
Outline: (§1)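 Salt-tolerance test: peptide at 2 mg/mL was prepared in sterile ddH2O, in 150 mM NaCl, or in PBS (150 mM NaCl, 2.7 mM KCl, 1.5 mM KH2PO4, 8 mM K2HPO4, pH 7.2). Anti-C. albicans activity was then assessed by inhibition zone on Sabouraud medium with 0.7% agar.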

[2] = test system: Candida albicans; assay: Antimicrobial activity against antibiotic resistant Candida albicans clinical isolate 08032710 compound treated in NaCl solution measured after 36 hrs by disc diffusion method; format: functional; conditions: isolate 08032710, 36 h; outline: as §1
[3] = test system: Candida albicans; assay: Antimicrobial activity against antibiotic resistant Candida albicans clinical isolate 08030809 compound treated in double distilled water measured after 36 hrs by disc diffusion method; format: functional; conditions: isolate 08030809, 36 h; outline: as §1
[4] = test system: Candida albicans; assay: Antimicrobial activity against antibiotic resistant Candida albicans clinical isolate 08032815 compound treated in double distilled water measured after 36 hrs by disc diffusion method; format: functional; conditions: isolate 08032815, 36 h; outline: as §1
[5] = test system: Candida albicans; assay: Antimicrobial activity against antibiotic resistant Candida albicans after 6 hrs by disc diffusion method in presence of human plasma; format: functional, organism-based
Outline: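 Peptide mixed with human plasma (final concentration 100 µM) at 37°C for up to 24 h. 10 µL aliquots were applied to C. albicans in Sabouraud medium with 0.7% agar. Inhibition zone diameters were read after 36 h.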

[6] = test system: Candida albicans; assay: Antimicrobial activity against antibiotic resistant Candida albicans clinical isolate 08032821 compound treated in double distilled water measured after 36 hrs by disc diffusion method; format: functional; conditions: isolate 08032821, 36 h; outline: as §1
[7] = Ratio of HC50 for human RBC to MIC for Candida albicans ATCC 2002
[8] = test system: Candida albicans; assay: Antimicrobial activity against antibiotic resistant Candida albicans clinical isolate 08022821 after 16 hrs by broth dilution method; format: functional; conditions: isolate 08022821, 16 h
Outline: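 Broth microdilution in Sabouraud liquid medium. Samples are stocks in 0.9% NaCl, 10 µL added to 90 µL broth plus 100 µL of 2 × 10^5 CFU/mL yeast suspension. Incubated 16 h at 28°C, growth read by A600. MIC is the lowest concentration completely inhibiting growth; mean of three independent experiments.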

[9] = test system: Candida albicans; assay: Antimicrobial activity against antibiotic resistant Candida albicans clinical isolate 08030809 assessed as clone count at MIC after 1 hr by colony counting assay (reference value: 228 +/- 23 CFU); format: functional
[10] = test system: Staphylococcus aureus; assay: Antimicrobial activity against Staphylococcus aureus ATCC 2592 assessed as inhibition of […] growth after 16 hrs by broth dilution method; format: functional; conditions: ATCC 2592, 16 h
Outline: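 Broth dilution in LB broth; 100 µL of 2 × 10^5 CFU/mL bacterial suspension plus 10 µL sample (stock series in 0.9% NaCl) in 90 µL broth, 37°C for 16 h. Growth read as A600; MIC is the lowest concentration completely inhibiting growth. Mean of three independent experiments run in duplicate.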

[11] = test system: Candida albicans; assay: Antimicrobial activity against antibiotic resistant Candida albicans clinical isolate 08030809 assessed as clone count at MIC after 24 hrs by colony counting assay (Rvb > 10^5 CFU); format: functional
[12] = test system: Candida albicans; assay: Antimicrobial activity against antibiotic resistant Candida albicans clinical isolate 08030809 assessed as clone count at 5 times MIC after 1 hr by colony counting assay (reference value: 228 +/- 23 CFU); format: functional
[13] = test system: Candida albicans; assay: Antimicrobial activity against antibiotic resistant Candida albicans clinical isolate 08030809 assessed as clone count at 5 times MIC after 3 hrs by colony counting assay (reference value: 3687 +/- 543 CFU); format: functional
[14] = test system: Candida albicans; assay: Antimicrobial activity against antibiotic resistant Candida albicans clinical isolate 08030809 assessed as clone count at 5 times MIC after 12 hrs by colony counting assay (reference value: 54153 +/- 8769 CFU); format: functional
[15] = test system: Candida albicans; assay: Antimicrobial activity against antibiotic resistant Candida albicans clinical isolate 08030809 assessed as clone count at 10 times MIC after 1 hr by colony counting assay (reference value: 228 +/- 23 CFU); format: functional
[16] = test system: Candida albicans; assay: Antimicrobial activity against antibiotic resistant Candida albicans clinical isolate 08030809 assessed as clone count at MIC after 30 mins by colony counting assay (reference value: 156 +/- 16 CFU); format: functional
[17] = test system: Mus musculus; assay: Antiinflammatory activity in antibiotic resistant Candida albicans clinical isolate 08030809 induced mouse vaginitis model assessed as microabscess number in vaginal tissue at 20 ug administered as intravaginal instillation measured on day 6 by hematoxylin-eosin staining based microscopic method (reference value: 61); format: functional, Vagina
Outline: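 Mice given weekly subcutaneous estradiol valerate (0.5 mg in 0.1 mL vegetable oil) 72 h before infection. Infected intravaginally with 20 µL of 10^7 CFU/mL C. albicans 08030809. Intravaginal instillation of 20 µL daily for 16 days. Vaginal canals excised after lavage, formalin-fixed, paraffin-embedded, HE-stained. Microabscesses counted per high-power field over 6 fields per section, three independent experiments.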

[18] = test system: Mus musculus; assay: Antiinflammatory activity in antibiotic resistant Candida albicans clinical isolate 08030809 induced mouse vaginitis model assessed as reduction in IL-10 secretion in vaginal tissue administered as intravaginal instillation measured on day 10 by ELISA; format: functional, organism-based; conditions: Vagina
Outline: (§2)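 Same estradiol-primed mouse model, infected intravaginally with C. albicans 08030809 and treated by intravaginal instillation (20 µL/mouse). Vaginal canals excised on day 10 of treatment and homogenised in 0.9% NaCl. Supernatant taken after 2,000 g for 15 min. TNF-α, IL-6, IL-1β and IL-10 measured by ELISA. Mean ± SE of three independent experiments; unpaired t-test versus vehicle.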

[19] = test system: Candida albicans; assay: Antimicrobial activity against antibiotic resistant Candida albicans clinical isolate 08030809 assessed as clone count at 5 times MIC after 30 mins by colony counting assay (reference value: 156 +/- 16 CFU); format: functional
[20] = test system: Candida albicans; assay: Antimicrobial activity against antibiotic resistant Candida albicans clinical isolate 08030809 assessed as clone count at 10 times MIC after 30 mins by colony counting assay (reference value: 156 +/- 16 CFU); format: functional
[21] = test system: Mus musculus; assay: Antiinflammatory activity in antibiotic resistant Candida albicans clinical isolate 08030809 induced mouse vaginitis model assessed as reduction in TNF-alpha secretion in vaginal tissue at 50 ug administered as intravaginal instillation measured on day 10 by ELISA; format: functional, Vagina; outline: as §2
[22] = test system: Mus musculus; assay: Antiinflammatory activity in antibiotic resistant Candida albicans clinical isolate 08030809 induced mouse vaginitis model assessed as reduction in IL-10 secretion in vaginal tissue at 50 ug administered as intravaginal instillation measured on day 10 by ELISA; format: functional, Vagina; outline: as §2
[23] = test system: Candida albicans; assay: Antimicrobial activity against antibiotic resistant Candida albicans clinical isolate 08030809 in mouse vaginitis model assessed as colony count in lavage liquid of vagina at 20 ug administered as intravaginal instillation measured on day 16; format: functional
[24] = test system: Candida albicans; assay: Antimicrobial activity against antibiotic resistant Candida albicans clinical isolate 08030809 in mouse vaginitis model assessed as decrease in colony count in lavage liquid of vagina at 20 ug administered as intravaginal instillation measured on day 16; format: functional
[25] = test system: Candida albicans; assay: Antimicrobial activity against antibiotic resistant Candida albicans clinical isolate 08030809 in mouse vaginitis model assessed as decrease in colony count in lavage liquid of vagina administered as intravaginal instillation measured on day 1, 6, 11, 16; format: functional, organism-based

Work on H-VKRWKKWRWKWKKWV-NH2 yielded an MIC [1] of 2.79 µg/mL, an MIC [2] of 2.79 µg/mL and an MIC [3] of 1.4 µg/mL. For the same substance, the MIC [4] was 2.79 µg/mL, the Activity [5] was “Active” and the MIC [6] was 2.65 µg/mL. The Ratio [7] was 542, the MIC [8] was 3.13 µg/mL and the Activity [9] was 0 CFU. For the same substance, the MIC [10] was 1.17 µg/mL, the Activity [11] was 0 CFU and the Activity [12] was 0 CFU. It also gave an Activity [13] of 0 CFU, an Activity [14] of 0 CFU and an Activity [15] of 0 CFU. The Activity [16] was 0 CFU, the Activity [17] was 16 and the Activity [18] was “Dose-dependent effect”. The Activity [19] was 0 CFU, the Activity [20] was 0 CFU and the “inhibition (INH)” value [21] was 53%. For the same substance, the “inhibition (INH)” value [22] was 45%, the Activity [23] was 5.4 ×10³ CFU/ml and the “inhibition (INH)” value [24] was 71%. For the same substance, the inhibition [25] was “Dose-dependent effect”.
